# Test results taken from ChEMBL document CHEMBL1255409, “In vitro activity of ceftaroline against 623 diverse strains of anaerobic bacteria” (2010).
# How the values were obtained:
# [1] = test system: Anaerococcus lactolyticus; test: Antimicrobial activity against Anaerococcus lactolyticus under anaerobic conditions after 44 hrs by CLSI-M11-47 protocol based agar dilution method; assay type: functional
# Outline: (§1)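 Reference agar dilution per CLSI M11-A7 with plates made on test day. Clinical isolates were stored at −70°C in 20% skim milk, subcultured twice, and 48-h cell paste was suspended in brucella broth to 0.5 McFarland. About 10^5 CFU/spot was applied with a Steers replicator. Plates were incubated 44 h at 37°C anaerobically. MIC was the lowest concentration giving complete inhibition or marked growth reduction versus the drug-free control.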
# Bacteroides caccae = test: Antimicrobial activity against Bacteroides caccae under anaerobic conditions after 44 hrs by CLSI-M11-47 protocol based agar dilution method; assay type: functional; outline: as §1
# Cutibacterium acnes = test: Antimicrobial activity against Propionibacterium acnes under anaerobic conditions after 44 hrs by CLSI-M11-47 protocol based agar dilution method; assay type: functional
# Outline: (§2)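 Clinical isolates were stored at −70°C in 20% skim milk and identified phenotypically or by partial 16S rRNA sequencing. Each strain was subcultured twice from frozen stock. Cell paste from 48-h cultures was suspended in brucella broth to a 0.5 McFarland standard. About 10^5 CFU per spot were applied by Steers replicator to agar dilution plates prepared on the day of testing. Plates were incubated 44 h at 37°C in an anaerobic chamber. MIC was taken as the lowest concentration giving complete inhibition or marked reduction of growth versus the drug-free control.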
# Finegoldia magna = test: Antimicrobial activity against Finegoldia magna under anaerobic conditions after 44 hrs by CLSI-M11-47 protocol based agar dilution method; assay type: functional; outline: as §1
# Clostridium hylemonae = test: Antimicrobial activity against Clostridium hylemonae under anaerobic conditions after 44 hrs by CLSI-M11-47 protocol based agar dilution method; assay type: functional; outline: as §1
# [2] = test system: Clostridium paraputrificum; test: Antimicrobial activity against Clostridium paraputrificum under anaerobic conditions after 44 hrs by CLSI-M11-47 protocol based agar dilution method; assay type: functional; outline: as §1
# Gemella morbillorum = test: Antimicrobial activity against Gemella morbillorum under anaerobic conditions after 44 hrs by CLSI-M11-47 protocol based agar dilution method; assay type: functional; outline: as §2
# [3] = test system: Paraclostridium bifermentans; test: Antimicrobial activity against Clostridium bifermentans under anaerobic conditions after 44 hrs by CLSI-M11-47 protocol based agar dilution method; assay type: functional; outline: as §1
# [4] = test system: Enterocloster clostridioformis; test: Antimicrobial activity against Clostridium clostridioforme under anaerobic conditions after 44 hrs by CLSI-M11-47 protocol based agar dilution method; assay type: functional; outline: as §1
# Slackia exigua = test: Antimicrobial activity against Slackia exigua under anaerobic conditions after 44 hrs by CLSI-M11-47 protocol based agar dilution method; assay type: functional; outline: as §2
# Prevotella corporis = test: Antimicrobial activity against Prevotella corporis under anaerobic conditions after 44 hrs by CLSI-M11-47 protocol based agar dilution method; assay type: functional; outline: as §2
# [5] = test system: Actinomyces neuii subsp. anitratus; test: Antimicrobial activity against Actinomyces neuii subsp. anitratus under anaerobic conditions after 44 hrs by CLSI-M11-47 protocol based agar dilution method; assay type: functional, Winkia neuii subsp. anitrata; conditions: Winkia neuii; outline: as §1
# Prevotella oris = test: Antimicrobial activity against Prevotella oris under anaerobic conditions after 44 hrs by CLSI-M11-47 protocol based agar dilution method; assay type: functional; conditions: Segatella oris; outline: as §2
# Clostridium hathewayi = test: Antimicrobial activity against Clostridium hathewayi under anaerobic conditions after 44 hrs by CLSI-M11-47 protocol based agar dilution method; assay type: functional; conditions: Hungatella hathewayi; outline: as §1
# [6] = test system: Porphyromonas asaccharolytica; test: Antimicrobial activity against Porphyromonas asaccharolyticus under anaerobic conditions after 44 hrs by CLSI-M11-47 protocol based agar dilution method; assay type: functional; outline: as §2
# Clostridium aldenense = test: Antimicrobial activity against Clostridium aldenense under anaerobic conditions after 44 hrs by CLSI-M11-47 protocol based agar dilution method; assay type: functional; conditions: Enterocloster aldenensis; outline: as §1
# [7] = test system: Peptoniphilus asaccharolyticus; test: Antimicrobial activity against Peptoniphilus asaccharolyticus under anaerobic conditions after 44 hrs by CLSI-M11-47 protocol based agar dilution method; assay type: functional; outline: as §2
# Anaerococcus octavius = test: Antimicrobial activity against Anaerococcus octavius under anaerobic conditions after 44 hrs by CLSI-M11-47 protocol based agar dilution method; assay type: functional; outline: as §1
# Prevotella nanceiensis = test: Antimicrobial activity against Prevotella nanceiensis under anaerobic conditions after 44 hrs by CLSI-M11-47 protocol based agar dilution method; assay type: functional; conditions: Hoylesella nanceiensis; outline: as §2
# Porphyromonas somerae = test: Antimicrobial activity against Porphyromonas somerae under anaerobic conditions after 44 hrs by CLSI-M11-47 protocol based agar dilution method; assay type: functional; outline: as §2
# Collinsella aerofaciens = test: Antimicrobial activity against Colinsella aerofaciens under anaerobic conditions after 44 hrs by CLSI-M11-47 protocol based agar dilution method; assay type: functional; outline: as §1
# [8] = test system: Prevotella melaninogenica; test: Antimicrobial activity against Prevotella melaninogenica under anaerobic conditions after 44 hrs by CLSI-M11-47 protocol based agar dilution method; assay type: functional; outline: as §2
# [9] = test system: Fusobacterium necrophorum; test: Antimicrobial activity against Fusobacterium necrophorum under anaerobic conditions after 44 hrs by CLSI-M11-47 protocol based agar dilution method; assay type: functional; outline: as §1
# Clostridium subterminale = test: Antimicrobial activity against Clostridium subterminale under anaerobic conditions after 44 hrs by CLSI-M11-47 protocol based agar dilution method; assay type: functional; outline: as §1
# Bacteroides uniformis = test: Antimicrobial activity against Bacteroides uniformis under anaerobic conditions after 44 hrs by CLSI-M11-47 protocol based agar dilution method; assay type: functional; outline: as §1
# Actinomyces israelii = test: Antimicrobial activity against Actinomyces israelii under anaerobic conditions after 44 hrs by CLSI-M11-47 protocol based agar dilution method; assay type: functional; outline: as §1
# Clostridium butyricum = test: Antimicrobial activity against Clostridium butyricum under anaerobic conditions after 44 hrs by CLSI-M11-47 protocol based agar dilution method; assay type: functional
# Anaerococcus = test: Antimicrobial activity against Anaerococcus sp. under anaerobic conditions after 44 hrs by CLSI-M11-47 protocol based agar dilution method; assay type: functional; outline: as §1
# Parabacteroides merdae = test: Antimicrobial activity against Bacteroides merdae under anaerobic conditions after 44 hrs by CLSI-M11-47 protocol based agar dilution method; assay type: functional; outline: as §1
# Anaerococcus vaginalis = test: Antimicrobial activity against Anaerococcus vaginalis under anaerobic conditions after 44 hrs by CLSI-M11-47 protocol based agar dilution method; assay type: functional; outline: as §1
# Clostridium citroniae = test: Antimicrobial activity against Clostridium citroniae under anaerobic conditions after 44 hrs by CLSI-M11-47 protocol based agar dilution method; assay type: functional; conditions: Enterocloster citroniae; outline: as §1
# Bacteroides ovatus = test: Antimicrobial activity against Bacteroides ovatus under anaerobic conditions after 44 hrs by CLSI-M11-47 protocol based agar dilution method; assay type: functional; outline: as §1
structure (smiles),measurement,setting,value
CCO/N=C(\C(=O)N[C@@H]1C(=O)N2C(C(=O)[O-])=C(Sc3nc(-c4cc[n+](C)cc4)cs3)CS[C@H]12)c1nsc(NP(=O)(O)O)n1 [CEFTAROLINE FOSAMIL],MIC50,[1],0.06 µg/mL
same,MIC90,[1],1 µg/mL
same,MIC50,Bacteroides caccae,64 µg/mL
same,MIC90,Bacteroides caccae,> 64 µg/mL
same,MIC50,Cutibacterium acnes,≤ 0.008 µg/mL
same,MIC90,Cutibacterium acnes,0.06 µg/mL
same,MIC50,Finegoldia magna,0.25 µg/mL
same,MIC90,Finegoldia magna,0.5 µg/mL
same,MIC50,Clostridium hylemonae,0.5 µg/mL
same,MIC90,Clostridium hylemonae,16 µg/mL
same,MIC50,[2],0.5 µg/mL
same,MIC90,[2],16 µg/mL
same,MIC50,Gemella morbillorum,0.06 µg/mL
same,MIC90,Gemella morbillorum,1 µg/mL
same,MIC50,[3],0.5 µg/mL
same,MIC90,[3],16 µg/mL
same,MIC50,[4],1 µg/mL
same,MIC90,[4],2 µg/mL
same,MIC50,Slackia exigua,0.125 µg/mL
same,MIC90,Slackia exigua,0.25 µg/mL
same,MIC50,Prevotella corporis,2 µg/mL
same,MIC90,Prevotella corporis,32 µg/mL
same,MIC50,[5],0.015 µg/mL
same,MIC90,[5],0.25 µg/mL
same,MIC50,Prevotella oris,2 µg/mL
same,MIC90,Prevotella oris,32 µg/mL
same,MIC50,Clostridium hathewayi,1 µg/mL
same,MIC90,Clostridium hathewayi,2 µg/mL
same,MIC50,[6],0.015 µg/mL
same,MIC90,[6],0.03 µg/mL
same,MIC50,Clostridium aldenense,1 µg/mL
same,MIC90,Clostridium aldenense,2 µg/mL
same,MIC50,[7],0.06 µg/mL
same,MIC90,[7],0.25 µg/mL
same,MIC50,Anaerococcus octavius,0.06 µg/mL
same,MIC90,Anaerococcus octavius,1 µg/mL
same,MIC50,Prevotella nanceiensis,2 µg/mL
same,MIC90,Prevotella nanceiensis,32 µg/mL
same,MIC50,Porphyromonas somerae,0.015 µg/mL
same,MIC90,Porphyromonas somerae,> 16 µg/mL
same,MIC50,Collinsella aerofaciens,0.125 µg/mL
same,MIC90,Collinsella aerofaciens,0.25 µg/mL
same,MIC50,[8],2 µg/mL
same,MIC90,[8],32 µg/mL
same,MIC50,[9],0.03 µg/mL
same,MIC90,[9],0.06 µg/mL
same,MIC50,Clostridium subterminale,0.5 µg/mL
same,MIC90,Clostridium subterminale,16 µg/mL
same,MIC50,Bacteroides uniformis,64 µg/mL
same,MIC90,Bacteroides uniformis,> 64 µg/mL
same,MIC50,Actinomyces israelii,0.015 µg/mL
same,MIC90,Actinomyces israelii,0.25 µg/mL
same,MIC50,Clostridium butyricum,0.5 µg/mL
same,MIC90,Clostridium butyricum,16 µg/mL
same,MIC50,Anaerococcus,0.06 µg/mL
same,MIC90,Anaerococcus,1 µg/mL
same,MIC50,Parabacteroides merdae,64 µg/mL
same,MIC90,Parabacteroides merdae,> 64 µg/mL
same,MIC50,Anaerococcus vaginalis,0.06 µg/mL
same,MIC90,Anaerococcus vaginalis,1 µg/mL
same,MIC50,Clostridium citroniae,1 µg/mL
same,MIC90,Clostridium citroniae,2 µg/mL
same,MIC50,Bacteroides ovatus,64 µg/mL
same,MIC90,Bacteroides ovatus,> 64 µg/mL
CO/N=C(\C(=O)N[C@@H]1C(=O)N2C(C(=O)O)=C(CSc3nc(=O)c(O)nn3C)CS[C@H]12)c1csc(N)n1 [CEFTRIAXONE],MIC50,[1],0.25 µg/mL
same,MIC90,[1],16 µg/mL
same,MIC50,Bacteroides caccae,> 64 µg/mL
same,MIC90,Bacteroides caccae,> 64 µg/mL
same,MIC50,Cutibacterium acnes,0.015 µg/mL
same,MIC90,Cutibacterium acnes,0.06 µg/mL
same,MIC50,Finegoldia magna,4 µg/mL
same,MIC90,Finegoldia magna,8 µg/mL
same,MIC50,Clostridium hylemonae,2 µg/mL
same,MIC90,Clostridium hylemonae,64 µg/mL
same,MIC50,[2],2 µg/mL
same,MIC90,[2],64 µg/mL
same,MIC50,Gemella morbillorum,0.25 µg/mL
same,MIC90,Gemella morbillorum,16 µg/mL
same,MIC50,[3],2 µg/mL
same,MIC90,[3],64 µg/mL
same,MIC50,[4],4 µg/mL
same,MIC90,[4],32 µg/mL
same,MIC50,Slackia exigua,0.5 µg/mL
same,MIC90,Slackia exigua,2 µg/mL
same,MIC50,Prevotella corporis,1 µg/mL
same,MIC90,Prevotella corporis,8 µg/mL
same,MIC50,[5],0.125 µg/mL
same,MIC90,[5],0.5 µg/mL
same,MIC50,Prevotella oris,1 µg/mL
same,MIC90,Prevotella oris,8 µg/mL
same,MIC50,Clostridium hathewayi,4 µg/mL
same,MIC90,Clostridium hathewayi,32 µg/mL
same,MIC50,[6],0.06 µg/mL
same,MIC90,[6],0.06 µg/mL
same,MIC50,Clostridium aldenense,4 µg/mL
same,MIC90,Clostridium aldenense,32 µg/mL
same,MIC50,[7],0.125 µg/mL
same,MIC90,[7],0.25 µg/mL
same,MIC50,Anaerococcus octavius,0.25 µg/mL
same,MIC90,Anaerococcus octavius,16 µg/mL
same,MIC50,Prevotella nanceiensis,1 µg/mL
same,MIC90,Prevotella nanceiensis,8 µg/mL
same,MIC50,Porphyromonas somerae,0.015 µg/mL
same,MIC90,Porphyromonas somerae,64 µg/mL
same,MIC50,Collinsella aerofaciens,0.5 µg/mL
same,MIC90,Collinsella aerofaciens,2 µg/mL
same,MIC50,[8],2 µg/mL
same,MIC90,[8],32 µg/mL
same,MIC50,[9],0.015 µg/mL
same,MIC90,[9],0.03 µg/mL
same,MIC50,Clostridium subterminale,2 µg/mL
same,MIC90,Clostridium subterminale,64 µg/mL
same,MIC50,Bacteroides uniformis,> 64 µg/mL
same,MIC90,Bacteroides uniformis,> 64 µg/mL
same,MIC50,Actinomyces israelii,0.125 µg/mL
same,MIC90,Actinomyces israelii,0.5 µg/mL
same,MIC50,Clostridium butyricum,2 µg/mL
same,MIC90,Clostridium butyricum,64 µg/mL
same,MIC50,Anaerococcus,0.25 µg/mL
same,MIC90,Anaerococcus,16 µg/mL
same,MIC50,Parabacteroides merdae,> 64 µg/mL
same,MIC90,Parabacteroides merdae,> 64 µg/mL
same,MIC50,Anaerococcus vaginalis,0.25 µg/mL
same,MIC90,Anaerococcus vaginalis,16 µg/mL
same,MIC50,Clostridium citroniae,4 µg/mL
same,MIC90,Clostridium citroniae,32 µg/mL
same,MIC50,Bacteroides ovatus,> 64 µg/mL
same,MIC90,Bacteroides ovatus,> 64 µg/mL
